This passage reports IC50 and pKa results from ChEMBL document CHEMBL1156307 (J Med Chem, 2010).

Some results are limits rather than exact numbers.

The subject of series [1] is HCT-116. The experiment in a line: Antiproliferative activity against human HCT116 cells by MTS assay. It is filed as functional, cell-based. In outline:
(§1)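 Monolayer proliferation assay. Cells were seeded at 5000-10000 per well and exposed to eight serial compound dilutions for 72 h. Viability was read by CellTiter-Glo or MTS per the kit protocol, and IC50 was taken from growth curves. Each determination averaged triplicate concentration-inhibition curves. Values are the mean ± standard deviation of two separate determinations.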
(Tetrazolium dyes change colour on reduction, which living cells bring about.)

A short description of series [2]: Antiproliferative activity against human H1299 cells by MTS assay. As to conditions: NCI-H1299. The class given is functional, cell-based. In a few lines:
as §1

The target of series [3] is Histone deacetylase 2 (Homo sapiens, UniProt Q92769). The experiment in a line: Inhibition of HDAC2 expressed in baculovirus system by fluorescent assay.
Sequence of Histone deacetylase 2 (Q92769 whole entry): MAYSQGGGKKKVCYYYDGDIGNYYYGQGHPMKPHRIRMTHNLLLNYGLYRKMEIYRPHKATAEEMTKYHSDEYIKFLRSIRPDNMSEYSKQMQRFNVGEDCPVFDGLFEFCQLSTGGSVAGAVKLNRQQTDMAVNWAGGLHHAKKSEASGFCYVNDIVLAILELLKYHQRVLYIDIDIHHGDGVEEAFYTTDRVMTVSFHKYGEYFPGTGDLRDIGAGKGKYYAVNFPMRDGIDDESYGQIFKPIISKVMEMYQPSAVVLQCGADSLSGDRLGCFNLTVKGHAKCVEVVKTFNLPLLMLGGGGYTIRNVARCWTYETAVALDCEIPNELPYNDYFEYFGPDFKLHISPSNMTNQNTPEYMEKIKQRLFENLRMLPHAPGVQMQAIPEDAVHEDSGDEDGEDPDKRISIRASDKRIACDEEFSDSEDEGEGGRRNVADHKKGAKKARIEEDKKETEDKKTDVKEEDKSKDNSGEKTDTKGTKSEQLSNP
Series [4] has as its target Histone deacetylase 3 (Homo sapiens, UniProt O15379). The experiment in a line: Inhibition of FLAG-tagged HDAC3 expressed in HEK293 cells by fluorescent assay. The class given is cell-based. In a few lines: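 HDAC3 immunopurified from 293 cells stably expressing FLAG-tagged enzyme. Substrate bis-Boc-(Ac)Lys-rhodamine 110; its deacetylation releases a fluorophore, read on a fluorometric plate reader.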

For series [5], the target named is Histone deacetylase 4 (Homo sapiens, UniProt P56524). The experiment in a line: Inhibition of HDAC4 expressed in baculovirus system by fluorescent assay. In a few lines: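 HDAC4 purified from a baculovirus expression system. Substrate bis-Boc-(Ac)Lys-rhodamine 110; its deacetylation generates a fluorophore, read on a fluorometric plate reader.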
Sequence of Histone deacetylase 4 (P56524 whole entry): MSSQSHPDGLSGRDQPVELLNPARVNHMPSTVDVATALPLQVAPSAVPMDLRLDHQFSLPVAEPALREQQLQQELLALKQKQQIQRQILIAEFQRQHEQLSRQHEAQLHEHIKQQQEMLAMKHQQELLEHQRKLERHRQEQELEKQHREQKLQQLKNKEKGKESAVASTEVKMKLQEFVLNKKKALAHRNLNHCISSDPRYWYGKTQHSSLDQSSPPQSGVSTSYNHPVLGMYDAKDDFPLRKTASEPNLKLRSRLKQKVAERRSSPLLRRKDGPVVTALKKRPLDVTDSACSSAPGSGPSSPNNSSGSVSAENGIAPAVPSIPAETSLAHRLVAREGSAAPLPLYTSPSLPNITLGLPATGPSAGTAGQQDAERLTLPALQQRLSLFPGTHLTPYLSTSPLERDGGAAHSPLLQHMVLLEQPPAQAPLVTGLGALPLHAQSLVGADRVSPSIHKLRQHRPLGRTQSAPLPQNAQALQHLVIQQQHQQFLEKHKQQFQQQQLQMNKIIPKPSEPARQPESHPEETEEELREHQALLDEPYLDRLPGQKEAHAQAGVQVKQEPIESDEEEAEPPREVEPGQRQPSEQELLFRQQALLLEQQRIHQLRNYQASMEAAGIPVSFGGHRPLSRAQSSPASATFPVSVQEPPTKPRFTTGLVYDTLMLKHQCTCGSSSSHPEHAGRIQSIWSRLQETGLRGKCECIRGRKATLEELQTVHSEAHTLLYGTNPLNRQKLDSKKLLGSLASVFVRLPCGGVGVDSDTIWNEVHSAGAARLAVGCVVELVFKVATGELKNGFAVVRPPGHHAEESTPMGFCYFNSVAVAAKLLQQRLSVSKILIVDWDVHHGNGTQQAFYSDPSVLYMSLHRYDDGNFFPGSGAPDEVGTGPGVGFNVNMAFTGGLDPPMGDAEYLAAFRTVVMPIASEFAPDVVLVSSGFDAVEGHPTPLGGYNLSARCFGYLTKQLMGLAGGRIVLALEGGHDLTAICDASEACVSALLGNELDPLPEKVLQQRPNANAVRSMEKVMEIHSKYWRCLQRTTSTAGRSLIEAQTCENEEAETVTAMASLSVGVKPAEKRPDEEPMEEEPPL
Series [6] deals with T1, Protein deacetylase HDAC6 (Homo sapiens, UniProt Q9UBN7).
T1 sequence (Q9UBN7 whole entry): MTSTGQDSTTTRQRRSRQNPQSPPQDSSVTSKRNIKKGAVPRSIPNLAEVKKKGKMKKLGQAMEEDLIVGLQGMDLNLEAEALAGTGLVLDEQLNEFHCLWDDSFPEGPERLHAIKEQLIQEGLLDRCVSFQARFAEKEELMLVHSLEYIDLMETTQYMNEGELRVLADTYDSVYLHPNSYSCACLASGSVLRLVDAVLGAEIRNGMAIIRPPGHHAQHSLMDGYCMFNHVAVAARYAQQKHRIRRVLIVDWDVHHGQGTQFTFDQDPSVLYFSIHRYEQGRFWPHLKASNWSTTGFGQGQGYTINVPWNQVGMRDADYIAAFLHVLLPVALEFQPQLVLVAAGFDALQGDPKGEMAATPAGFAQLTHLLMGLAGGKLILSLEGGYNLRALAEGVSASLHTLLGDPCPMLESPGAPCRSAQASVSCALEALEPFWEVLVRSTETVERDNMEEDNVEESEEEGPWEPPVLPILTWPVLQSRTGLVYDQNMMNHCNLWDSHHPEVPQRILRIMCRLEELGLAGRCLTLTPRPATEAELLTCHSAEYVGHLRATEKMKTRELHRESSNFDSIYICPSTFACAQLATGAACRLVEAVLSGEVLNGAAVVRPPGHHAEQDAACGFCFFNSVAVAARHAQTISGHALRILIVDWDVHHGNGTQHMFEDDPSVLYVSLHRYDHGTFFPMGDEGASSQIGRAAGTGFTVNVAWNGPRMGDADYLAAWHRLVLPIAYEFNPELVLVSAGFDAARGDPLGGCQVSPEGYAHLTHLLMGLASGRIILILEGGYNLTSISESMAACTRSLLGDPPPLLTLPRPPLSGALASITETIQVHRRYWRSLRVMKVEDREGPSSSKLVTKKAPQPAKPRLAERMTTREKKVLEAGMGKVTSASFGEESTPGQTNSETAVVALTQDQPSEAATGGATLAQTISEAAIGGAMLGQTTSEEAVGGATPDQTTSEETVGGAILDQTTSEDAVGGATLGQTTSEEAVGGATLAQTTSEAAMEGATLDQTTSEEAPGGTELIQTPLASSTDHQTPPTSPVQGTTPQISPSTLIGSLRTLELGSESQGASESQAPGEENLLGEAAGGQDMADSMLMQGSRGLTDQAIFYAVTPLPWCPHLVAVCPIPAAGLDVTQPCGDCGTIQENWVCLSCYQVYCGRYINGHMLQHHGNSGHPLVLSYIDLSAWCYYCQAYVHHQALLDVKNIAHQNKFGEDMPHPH
Put plainly: Inhibition of FLAG-tagged HDAC6 expressed in HEK293 cells by fluorescent assay. The class given is cell-based. In a few lines: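 HDAC6 immunopurified from 293 cells stably expressing the FLAG-tagged isoform. Deacetylation of the bis-Boc-(Ac)Lys-rhodamine 110 substrate releases a fluorophore, read on a fluorometric plate reader.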

The target in series [7] is T2, Histone deacetylase 8 (Homo sapiens, UniProt Q9BY41).
T2 sequence (Q9BY41 whole entry): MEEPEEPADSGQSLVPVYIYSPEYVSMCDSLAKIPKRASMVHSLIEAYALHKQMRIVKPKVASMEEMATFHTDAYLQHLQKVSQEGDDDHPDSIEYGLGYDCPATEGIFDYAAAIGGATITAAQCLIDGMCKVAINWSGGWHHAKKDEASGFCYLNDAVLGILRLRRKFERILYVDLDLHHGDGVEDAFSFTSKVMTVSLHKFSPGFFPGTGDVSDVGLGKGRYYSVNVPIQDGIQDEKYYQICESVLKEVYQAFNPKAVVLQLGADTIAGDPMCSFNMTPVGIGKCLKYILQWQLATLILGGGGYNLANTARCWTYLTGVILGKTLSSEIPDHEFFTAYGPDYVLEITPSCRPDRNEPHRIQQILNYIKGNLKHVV
Put plainly: Inhibition of HDAC8 expressed in baculovirus system by fluorescent assay.

The target of series [8] is Histone deacetylase 1 (Homo sapiens, UniProt Q13547). The experiment in a line: Inhibition of FLAG-tagged HDAC1 expressed in HEK293 cells by fluorescent assay. It is filed as cell-based.
Sequence of Histone deacetylase 1 (Q13547 whole entry): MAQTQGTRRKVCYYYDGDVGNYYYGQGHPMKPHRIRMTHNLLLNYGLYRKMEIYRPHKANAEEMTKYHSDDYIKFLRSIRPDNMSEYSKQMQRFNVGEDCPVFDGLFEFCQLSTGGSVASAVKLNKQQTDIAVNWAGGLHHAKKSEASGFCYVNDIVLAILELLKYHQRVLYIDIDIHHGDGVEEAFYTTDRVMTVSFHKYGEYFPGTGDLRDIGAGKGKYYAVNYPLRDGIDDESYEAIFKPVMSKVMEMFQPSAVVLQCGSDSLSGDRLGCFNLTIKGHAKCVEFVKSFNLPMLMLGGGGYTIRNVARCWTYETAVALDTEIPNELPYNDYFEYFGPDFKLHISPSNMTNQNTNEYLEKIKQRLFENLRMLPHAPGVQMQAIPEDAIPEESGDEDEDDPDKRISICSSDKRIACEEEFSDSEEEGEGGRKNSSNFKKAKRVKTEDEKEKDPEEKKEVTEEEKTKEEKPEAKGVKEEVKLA
Series [9] can be described thus: Association constant, pKa at pH 2 to 12. It is filed as physicochemical.
Series [10] has as its target Voltage-gated inwardly rectifying potassium channel KCNH2 (Homo sapiens, UniProt Q12809). The experiment in a line: Inhibition of human ERG expressed in CHO cells by automated patch clamp electrophysiology assay. Background: Patch clamp records ionic current or voltage across a cell membrane.

Sequence of Voltage-gated inwardly rectifying potassium channel KCNH2 (Q12809 whole entry): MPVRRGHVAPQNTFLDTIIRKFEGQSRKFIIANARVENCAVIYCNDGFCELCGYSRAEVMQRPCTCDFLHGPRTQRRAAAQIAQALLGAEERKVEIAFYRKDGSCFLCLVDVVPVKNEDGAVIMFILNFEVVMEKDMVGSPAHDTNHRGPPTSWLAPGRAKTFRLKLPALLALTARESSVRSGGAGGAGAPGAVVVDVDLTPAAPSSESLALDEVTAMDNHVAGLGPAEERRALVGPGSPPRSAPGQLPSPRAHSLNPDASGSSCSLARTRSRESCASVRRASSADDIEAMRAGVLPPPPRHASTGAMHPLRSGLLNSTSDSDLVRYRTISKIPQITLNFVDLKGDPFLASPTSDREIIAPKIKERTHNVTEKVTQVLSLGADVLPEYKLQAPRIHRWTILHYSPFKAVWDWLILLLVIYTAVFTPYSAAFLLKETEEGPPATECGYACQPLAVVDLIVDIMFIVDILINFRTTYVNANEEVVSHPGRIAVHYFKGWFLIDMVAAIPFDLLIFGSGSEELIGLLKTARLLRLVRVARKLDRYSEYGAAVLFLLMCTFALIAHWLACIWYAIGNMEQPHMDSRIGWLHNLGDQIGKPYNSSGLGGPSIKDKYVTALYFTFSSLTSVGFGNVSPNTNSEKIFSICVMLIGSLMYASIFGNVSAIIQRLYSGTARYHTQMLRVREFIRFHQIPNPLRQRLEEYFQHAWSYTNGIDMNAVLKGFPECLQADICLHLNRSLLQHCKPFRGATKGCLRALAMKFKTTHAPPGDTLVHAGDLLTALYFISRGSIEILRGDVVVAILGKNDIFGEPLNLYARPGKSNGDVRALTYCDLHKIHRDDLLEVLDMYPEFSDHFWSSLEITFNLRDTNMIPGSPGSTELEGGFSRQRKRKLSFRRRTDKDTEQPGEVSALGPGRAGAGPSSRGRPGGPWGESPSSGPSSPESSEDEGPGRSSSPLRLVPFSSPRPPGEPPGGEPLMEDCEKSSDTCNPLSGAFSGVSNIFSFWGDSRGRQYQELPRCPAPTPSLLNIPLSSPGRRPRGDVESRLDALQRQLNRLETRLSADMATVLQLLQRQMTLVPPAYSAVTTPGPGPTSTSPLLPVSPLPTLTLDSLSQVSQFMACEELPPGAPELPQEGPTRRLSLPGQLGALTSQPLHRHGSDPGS
Sequence of Histone deacetylase 3 (O15379 whole entry): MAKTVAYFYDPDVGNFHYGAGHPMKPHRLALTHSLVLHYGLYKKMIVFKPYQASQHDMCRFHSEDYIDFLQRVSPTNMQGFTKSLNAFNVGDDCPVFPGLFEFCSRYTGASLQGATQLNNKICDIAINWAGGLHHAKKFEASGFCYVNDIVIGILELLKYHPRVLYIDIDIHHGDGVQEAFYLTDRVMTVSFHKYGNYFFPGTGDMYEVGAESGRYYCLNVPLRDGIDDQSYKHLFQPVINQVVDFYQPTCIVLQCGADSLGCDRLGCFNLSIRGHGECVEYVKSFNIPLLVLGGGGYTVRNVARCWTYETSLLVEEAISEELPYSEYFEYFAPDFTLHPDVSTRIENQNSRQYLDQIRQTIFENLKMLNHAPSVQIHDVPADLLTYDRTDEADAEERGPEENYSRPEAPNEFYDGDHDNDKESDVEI

On to `CC(C)(C)c1[nH]c2ccccc2c1[C@H]1CCCN(Cc2ccc(/C=C/C(=O)NO)cc2F)C1`, for which the IC50 (as a rule, the concentration that gives 50% inhibition) in series [1] stood at 0.8 nM; in series [2], 5.4 nM; in series [3], 31 nM; in [4], 9 nM; in series [5] it was 28 nM; in series [6], 118 nM. In [7], this molecule had a 50% inhibitory concentration (IC50) of 217 nM.
Regarding `O=C(/C=C/c1ccc(CN2CCCC(c3c[nH]c4ccccc34)C2)cc1)NO` (configuration not stated), the IC50 in [8] was determined as 11 nM; in [1], 25 nM; in series [2], 141 nM. The pKa – broadly, the negative logarithm of the acid dissociation constant – in [9] stood at 7.3.
As to `CC(C)(C)c1[nH]c2ccccc2c1C1CCCN(Cc2ccc(/C=C/C(=O)NO)cc2F)C1` (configuration not stated), the results for the IC50 in [1] and in series [2] were 3.8 nM and 20 nM, respectively. In addition, in series [9], the pKa was determined as 7.3.
Take `Cc1[nH]c2ccccc2c1CCN1CCCC1c1ccc(/C=C/C(=O)NO)cc1` (configuration not stated): the IC50 in [1] amounted to 1 nM; in [2], 4.3 nM; in series [10], 19400 nM.
As to `Cc1[nH]c2ccccc2c1CCN1CCc2ccc(/C=C/C(=O)NO)cc2CC1`, the half-maximal inhibitory concentration (IC50) in series [8] is 76 nM; in series [1], 545 nM; in series [2], over 1000 nM; in series [10], 3200 nM.
`Cc1[nH]c2ccccc2c1CCN1CCc2cc(/C=C/C(=O)NO)ccc2C1`: the values for the half-maximal inhibitory concentration (IC50) in series [8], in series [1] and in series [2] were 41 nM, 119 nM and 725 nM, respectively.
For `O=C(/C=C/c1ccc(CN2CCCC(c3c(-c4ccccc4)[nH]c4ccccc34)C2)cc1)NO` (configuration not stated), the IC50 in series [8] is 11 nM; in series [1] it was 6.9 nM; in series [2], 31 nM. The same molecule showed a pKa in series [9] of 7.7.
As for `Cc1[nH]c2ccccc2c1CCN1Cc2ccc(/C=C/C(=O)NO)cc2C1`, the concentration for half-maximal inhibition (IC50) in [8] stood at 27 nM; in series [1] it was 41 nM; in [2], 232 nM; in series [10] it was 4800 nM.
Take `CC(C)(C)c1[nH]c2ccccc2c1C1CCCN(Cc2ccc(/C=C/C(=O)NO)cc2Cl)C1` (configuration not stated): the figures for the 50% inhibitory concentration (IC50) in series [1], in [2] and in series [10] were 5.2 nM, 60 nM and 9900 nM, respectively. Also, the pKa in series [9] is 7.4.
On to `O=C(/C=C/c1ccc(CN2CCCC(c3c[nH]c4ccccc34)C2)c(F)c1)NO` (configuration not stated), for which the IC50 in [8] was found to be 136 nM; in series [1] it was 332 nM; in series [2] it was 3520 nM.
In the case of `O=C(/C=C/c1ccc(CN2CCCC(c3c(-c4ccccc4)[nH]c4ccccc34)C2)c(F)c1)NO` (configuration not stated), the figures for the IC50 in [8], in series [1] and in [2] were 16 nM, 11 nM and 106 nM, respectively. This molecule also came in with a pKa in [9] of 7.4.
For `CC(C)(C)c1[nH]c2ccccc2c1C1CCCN(Cc2ccc(/C=C/C(=O)NO)cc2)C1` (configuration not stated), the half-inhibitory concentration (IC50) in [1] came to 0.9 nM; in series [2] it was 6.3 nM; in series [10], 13500 nM. The pKa in series [9] worked out at 7.8.
As for `Cc1[nH]c2ccccc2c1CC1CCCCN1Cc1ccc(/C=C/C(=O)NO)cc1` (configuration not stated), the IC50 in [8] is 24 nM; in series [1], 27 nM; in series [2] it was 153 nM.
Take `Cc1[nH]c2ccccc2c1CCN1CCc2ccc(/C=C/C(=O)NO)cc2C1`: the IC50 in series [8] came out at 13 nM; in [1] it was 42 nM; in [2] it was 165 nM; in series [10], 2700 nM.
For `Cc1[nH]c2ccccc2c1C1CCCN(Cc2ccc(/C=C/C(=O)NO)cc2)C1` (configuration not stated), the IC50 in series [8] is 5 nM; in series [1], 5.6 nM; in series [2] it was 31 nM; in [10], 27600 nM. In series [9], the pKa turned out to be 7.8.
On to `Cc1[nH]c2ccccc2c1C1CCN(Cc2ccc(/C=C/C(=O)NO)cc2)C1` (configuration not stated), for which the half-inhibitory concentration (IC50) in series [8] was 2.8 nM; in [1], 3.2 nM; in [2], 14 nM; in series [10] it was 13400 nM.
For `CC(C)(C)c1[nH]c2ccccc2c1[C@@H]1CCCN(Cc2ccc(/C=C/C(=O)NO)cc2F)C1`, the IC50 in [1] came out at 143 nM; in series [2], 443 nM; in series [3], 48 nM; in series [4] it was 21 nM; in series [5] it was 38 nM; in series [6] it was 110 nM. In series [7], it took 364 nM to reach half-maximal inhibition (IC50).
With `O=C(/C=C/c1ccc(CN(CCO)CCc2c[nH]c3ccccc23)cc1)NO` [DACINOSTAT], the half-inhibitory concentration (IC50) was determined as 13 nM in [1] and 161 nM in [2].
